Reference: ChEMBL document CHEMBL4428039, “Anticancer properties of new synthetic hybrid molecules combining naphtho[2,3-b]furan-4,9-dione or benzo[f]indole-4,9-dione motif with phosphonate subunit” (Eur J Med Chem, 2016)
The source made the active and inactive calls. The rule behind the calls is not given here.

Legend:
[1] = Selectivity index, ratio of IC50 for human MCF10A cells to IC50 for human MCF7 cells; format: toxicity; conditions: MCF10A cells versus MCF7 cells, read-out: Ratio IC50
[2] = tested on: NALM-6; assay: Cytotoxicity against human NALM6 cells assessed as inhibition of metabolic activity after 48 hrs by MTT assay; format: functional, cell-based; conditions: NALM-6, 48 h
Procedure, shortened: (§1)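 Exponentially growing cells seeded in 96-well plates and grown 24 h. Compounds in DMSO, diluted in medium (final DMSO <0.1%), added at 10^-7 to 10^-3 M for 48 h. MTT (5 mg/mL in PBS) then added for 2 h. Formazan dissolved in DMSO and read at 560 nm against untreated cells. IC50 taken from concentration–response curves; mean ± SD of ≥3 experiments.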

[3] = tested on: MCF-10A; assay: Cytotoxicity against human MCF10A cells assessed as inhibition of metabolic activity after 48 hrs by MTT assay; format: ADME, cell-based; procedure, shortened: as §1
[4] = tested on: HL-60; assay: Cytotoxicity against human HL60 cells assessed as inhibition of metabolic activity after 48 hrs by MTT assay; format: functional, cell-based; conditions: HL-60, 48 h; procedure, shortened: as §1
[5] = tested on: HUVEC; assay: Cytotoxicity against HUVEC assessed as inhibition of metabolic activity after 48 hrs by MTT assay; format: ADME, cell-based; conditions: Homo sapiens; procedure, shortened: as §1
[6] = tested on: MCF7; assay: Cytotoxicity against human MCF7 cells assessed as inhibition of metabolic activity after 48 hrs by MTT assay; format: functional, cell-based; conditions: MCF7, 48 h; procedure, shortened: as §1
[7] = tested on: HL-60; assay: Induction of DNA damage in human HL60 cells assessed as increase in H2AX phosphorylation at S139 residue at 7.27 +/- 0.08 uM after 24 hrs by DAPI staining based flow cytometry relative to control; format: functional
[8] = tested on: HL-60; assay: Induction of apoptosis in human HL60 cells assessed as late apoptotic cells at 7.27 +/- 0.08 uM after 24 hrs by Annexin V-APC/propidium iodide staining based flow cytometry (reference value: 2.7%); format: functional
[9] = tested on: HL-60; assay: Cell cycle arrest in human HL60 cells assessed as accumulation at G2/M phase at 7.27 +/- 0.08 uM after 24 hrs by DAPI staining based flow cytometry (reference value: 31.2%); format: functional
[10] = tested on: HL-60; assay: Cytotoxicity against human HL60 cells assessed as inhibition of metabolic activity after 24 hrs by MTT assay; format: functional, cell-based; conditions: HL-60, 24 h
Procedure, shortened: (§2)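 MTT assay on HL-60 or MCF-7 cells seeded and grown 24 h, then treated 24 h over 10^-7 to 10^-3 M (final DMSO <0.1%). MTT (5 mg/mL in PBS) added for 2 h. Formazan dissolved in DMSO and read at 560 nm against untreated cells. IC50 derived from concentration–response curves of ≥3 experiments.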

[11] = tested on: HL-60; assay: Induction of apoptosis in human HL60 cells assessed as increase in cleaved PARP positive cells at 7.27 +/- 0.08 uM after 24 hrs by DAPI staining based flow cytometry (reference value: 1.2 +/- 0.2%); format: functional
[12] = tested on: MCF7; assay: Induction of apoptosis in human MCF7 cells assessed as increase in cleaved PARP positive cells at 3.4 +/- 0.15 uM after 24 hrs by DAPI staining based flow cytometry relative to control; format: functional, cell-based
[13] = tested on: MCF7; assay: Cell cycle arrest in human MCF7 cells assessed as accumulation at S phase at 3.4 +/- 0.15 uM after 24 hrs by DAPI staining based flow cytometry (reference value: 22%); format: functional
[14] = tested on: MCF7; assay: Induction of apoptosis in human MCF7 cells assessed as necrotic cells at 3.4 +/- 0.15 uM after 24 hrs by Annexin V-APC/propidium iodide staining based flow cytometry (reference value: 1.9%); format: functional
[15] = tested on: HL-60; assay: Inhibition of cell proliferation in human HL60 cells assessed as reduction in BrdU incorporation at 7.27 +/- 0.08 uM after 24 hrs by DAPI staining based flow cytometry relative to control; format: functional
[16] = tested on: MCF7; assay: Induction of apoptosis in human MCF7 cells assessed as late apoptotic cells at 3.4 +/- 0.15 uM after 24 hrs by Annexin V-APC/propidium iodide staining based flow cytometry (reference value: 6.1%); format: functional
[17] = tested on: MCF7; assay: Induction of transmembrane potential depolarization in human MCF7 cells at 3.4 +/- 0.15 uM after 24 hrs by JC-10 staining based flow cytometry (reference value: 18.2%); format: functional
[18] = tested on: HL-60; assay: Cell cycle arrest in human HL60 cells assessed as accumulation at S phase at 7.27 +/- 0.08 uM after 24 hrs by DAPI staining based flow cytometry (reference value: 26.1%); format: functional
[19] = tested on: MCF7; assay: Induction of ROS generation in human MCF7 cells at 3.4 +/- 0.15 uM after 24 hrs by Cellrox Green staining based flow cytometry relative to control; format: functional
[20] = tested on: HL-60; assay: Induction of ROS generation in human HL60 cells at 7.27 +/- 0.08 uM after 24 hrs by Cellrox Green staining based flow cytometry relative to control; format: functional
[21] = tested on: HL-60; assay: Induction of apoptosis in human HL60 cells assessed as early apoptotic cells at 7.27 +/- 0.08 uM after 24 hrs by Annexin V-APC/propidium iodide staining based flow cytometry (reference value: 3.4%); format: functional
[22] = tested on: MCF7; assay: Inhibition of cell proliferation in human MCF7 cells assessed as reduction in BrdU incorporation at 3.4 +/- 0.15 uM after 24 hrs by DAPI staining based flow cytometry relative to control; format: functional
[23] = tested on: HL-60; assay: Cell cycle arrest in human HL60 cells assessed as accumulation at subG0/G1 phase at 7.27 +/- 0.08 uM after 24 hrs by DAPI staining based flow cytometry (reference value: 3.1%); format: functional
[24] = tested on: HL-60; assay: Induction of apoptosis in human HL60 cells assessed as necrotic cells at 7.27 +/- 0.08 uM after 24 hrs by Annexin V-APC/propidium iodide staining based flow cytometry (reference value: 0.1%); format: functional
[25] = tested on: MCF7; assay: Cell cycle arrest in human MCF7 cells assessed as accumulation at G0/G1 phase at 3.4 +/- 0.15 uM after 24 hrs by DAPI staining based flow cytometry (reference value: 55%); format: functional
[26] = tested on: HL-60; assay: Cell cycle arrest in human HL60 cells assessed as accumulation at G0/G1 phase at 7.27 +/- 0.08 uM after 24 hrs by DAPI staining based flow cytometry (reference value: 39.5%); format: functional
[27] = tested on: MCF7; assay: Cytotoxicity against human MCF7 cells assessed as inhibition of metabolic activity after 24 hrs by MTT assay; format: functional, cell-based; conditions: MCF7, 24 h; procedure, shortened: as §2
[28] = tested on: MCF7; assay: Induction of DNA damage in human MCF7 cells assessed as increase in H2AX phosphorylation at S139 residue at 3.4 +/- 0.15 uM after 24 hrs by DAPI staining based flow cytometry relative to control; format: functional
[29] = tested on: MCF7; assay: Induction of apoptosis in human MCF7 cells assessed as viable cells at 3.4 +/- 0.15 uM after 24 hrs by Annexin V-APC/propidium iodide staining based flow cytometry (reference value: 86.1%); format: functional
[30] = tested on: MCF7; assay: Cell cycle arrest in human MCF7 cells assessed as accumulation at G2/M phase at 3.4 +/- 0.15 uM after 24 hrs by DAPI staining based flow cytometry (reference value: 23%); format: functional
[31] = tested on: HL-60; assay: Induction of transmembrane potential depolarization in human HL60 cells at 7.27 +/- 0.08 uM after 24 hrs by JC-10 staining based flow cytometry (reference value: 15.9%); format: functional
[32] = tested on: MCF7; assay: Induction of apoptosis in human MCF7 cells assessed as early apoptotic cells at 3.4 +/- 0.15 uM after 24 hrs by Annexin V-APC/propidium iodide staining based flow cytometry (reference value: 5.9%); format: functional
[33] = tested on: HL-60; assay: Induction of ROS generation in human HL60 cells at 200 uM after 1 hr by Cellrox Green staining based flow cytometry; format: functional, cell-based
Procedure, shortened: (§3)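 Positive-control ROS measurement in HL-60 and MCF-7 cells: menadione 200 µM for 1 h. Cells then stained with 5 µM CellROX Green for 30 min at 37 °C and analysed by flow cytometry. 3–4 independent experiments in triplicate, mean ± SEM.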

[34] = tested on: MCF7; assay: Induction of ROS generation in human MCF7 cells at 200 uM after 1 hr by Cellrox Green staining based flow cytometry; format: functional, cell-based; procedure, shortened: as §3

CCOP(=O)(OCC)c1c(-c2cc(F)c(Cl)nc2Cl)oc2c1C(=O)c1ccccc1C2=O
selectivity ratio [1]: 4
IC50 [2]: 5.32 µM
IC50 [3]: 9.79 µM
IC50 [4]: 5.94 µM
IC50 [5]: 4.85 µM
IC50 [6]: 2.85 µM

CCOP(=O)(OCC)c1c2c(n(Cc3ccccc3Cl)c1O)C(=O)c1ccccc1C2=O
IC50 [2]: 60.1 µM
IC50 [4]: 42.4 µM
IC50 [6]: 65 µM

CCOP(=O)(OCC)c1c2c(n(C3CC3)c1O)C(=O)c1ccccc1C2=O
IC50 [2]: 51.3 µM
IC50 [4]: 65 µM
IC50 [6]: 102 µM

CCOP(=O)(OCC)c1c2c(n(C)c1O)C(=O)c1ccccc1C2=O
IC50 [2]: 61.7 µM
IC50 [4]: 59.7 µM
IC50 [6]: 50 µM

CCCn1c(O)c(P(=O)(OCC)OCC)c2c1C(=O)c1ccccc1C2=O
IC50 [2]: 60 µM
IC50 [4]: 56.2 µM
IC50 [6]: 43.9 µM

CCOP(=O)(OCC)c1c(-c2cccnc2Cl)oc2c1C(=O)c1ccccc1C2=O
IC50 [2]: 6.65 µM
IC50 [4]: 8.66 µM
IC50 [6]: 2.55 µM

CCOP(=O)(OCC)c1c(-c2ccccc2Cl)oc2c1C(=O)c1ccccc1C2=O
Activity [7]: 40.7%
selectivity ratio [1]: 4
Activity [8]: 27.8%
Activity [9]: 26.1%
IC50 [10]: 7.27 µM
Activity [11]: <=82.8%
Activity [12]: inactive
Activity [13]: 22.4%
IC50 [2]: 5.07 µM
IC50 [3]: 10 µM
Activity [14]: 5.6%
inhibition (INH) [15]: 91%
Activity [16]: 19%
Activity [17]: 50 - 50.1%
IC50 [4]: 6.35 µM
IC50 [5]: 3.73 µM
Activity [18]: 36.1%
fold change (FC) [19]: 10
fold change (FC) [20]: 10
Activity [21]: 4.8%
inhibition (INH) [22]: 34%
Activity [23]: 8.2%
Activity [24]: 2.7%
IC50 [6]: 2.34 µM
Activity [25]: 62%
Activity [26]: 33.5%
IC50 [27]: 3.4 µM
Activity [28]: 11.03%
Activity [29]: 72.4%
Activity [30]: 16.4%
Activity [31]: 44%
Activity [32]: 3%

CCOP(=O)(OCC)c1c(C)oc2c1C(=O)c1ccccc1C2=O
IC50 [2]: 5.85 µM
IC50 [4]: 8.13 µM
IC50 [6]: 5.7 µM

COc1cccc2c1C(=O)c1c(O)c3c(c(O)c1C2=O)C[C@@](O)(C(=O)CO)C[C@@H]3O[C@H]1C[C@H](N)[C@H](O)[C@H](C)O1 [DOXORUBICIN]
IC50 [3]: 1.2 µM
IC50 [4]: 0.11 µM
IC50 [5]: 1.4 µM

CCOP(=O)(O)c1c(-c2ccccc2Cl)oc2c1C(=O)c1ccccc1C2=O
IC50 [2]: 479 µM
IC50 [4]: 487 µM
IC50 [6]: 150 µM

CCCCCCn1c(O)c(P(=O)(OCC)OCC)c2c1C(=O)c1ccccc1C2=O
IC50 [2]: 44.3 µM
IC50 [4]: 30.7 µM
IC50 [6]: 19.5 µM

CC1=CC(=O)c2ccccc2C1=O
Activity [33]: Active
Activity [34]: Active

CCOP(=O)(OCC)c1c(-c2ccccc2)oc2c1C(=O)c1ccccc1C2=O
IC50 [2]: 6.06 µM
IC50 [4]: 6.01 µM
IC50 [6]: 2.4 µM

CCOP(=O)(OCC)c1c(-c2ccc(Cl)cc2Cl)oc2c1C(=O)c1ccccc1C2=O
selectivity ratio [1]: 4
IC50 [2]: 4.82 µM
IC50 [3]: 11.3 µM
IC50 [4]: 5.44 µM
IC50 [5]: 4.06 µM
IC50 [6]: 2.9 µM
